Laboratory results published in ChEMBL document CHEMBL4145645, “Bioactive Phenolic Components from the Twigs of Atalantia buxifolia” (J Nat Prod, 2018).

Experiments:
HepG2 = experiment: Cytotoxicity against human HepG2 cells by MTT assay; type: functional, cell-based
A549 = experiment: Cytotoxicity against human A549 cells by MTT assay; type: functional, cell-based
MDA-MB-231 = experiment: Cytotoxicity against human MDA-MB-231 cells by MTT assay; type: functional, cell-based
Neutrophil [1] = experiment: Antiinflammatory activity in human neutrophils assessed as inhibition of fMLP/CB-induced elastase release preincubated for 5 mins followed by fMLP/CB stimulation and measured for 10 mins using MeO-Suc-Ala-Ala-Pro-Val-p-nitroanilide as substrate; type: functional, cell-based
In short: (§1)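 Human neutrophils stimulated with fMLF. For the superoxide read-out, cells were equilibrated in ferricytochrome c at 0.6 mg/mL. Other steps for superoxide generation and elastase release followed an earlier published protocol. Values are means ± SEM, n = 3 or 4.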

Neutrophil [2] = experiment: Antiinflammatory activity in human neutrophils assessed as inhibition of fMLP/CB-induced superoxide anion generation preincubated for 5 mins followed by cytochalasin B/fMLP addition for 3 mins by superoxide dismutase inhibitable reduction of ferricytochrome c based assay; type: functional, cell-based; in short: as §1
[3] = Selectivity index, ratio of CC50 for human HuH7 cells to EC50 for DENV2 infected in human HuH7 cells; type: toxicity, cell-based; conditions: read-out: Ratio CC50/EC50
dengue virus type 2 = experiment: Antiviral activity against DENV2 infected in human HuH7 cells; type: functional, organism-based; conditions: Huh-7
[4] = Homo sapiens, MDA-MB-231, read-out: IC50

Row | IC50 (Neutrophil [1]) [µM] | IC50 (Neutrophil [2]) [µM] | EC50 (dengue virus type 2) [µM] | SMILES | IC50 (HepG2) | IC50 (A549) | IC50 (MDA-MB-231; [4]) [µg/mL] | selectivity ratio [3] | IC50 (MDA-MB-231; mda-mb-231)
1 |  |  |  | COC(=O)/C=C/c1ccc(O)c(OC)c1 | > 20 µg/mL | > 20 µg/mL | > 20 |  | 
2 |  |  |  | COc1cccc2c(=O)c3c(O)cc4c(c3n(C)c12)C=CC(C)(C)O4 | > 20 µg/mL | > 20 µg/mL | > 20 |  | 
3 | > 10 | 4.8 |  | CO/N=C/C(=O)c1ccc(O)cc1 | > 20 µg/mL | > 20 µg/mL | > 20 |  | 
4 |  |  |  | C/C(=C\COc1ccc2ccc(=O)oc2c1)C/C=C/C(C)(C)OO | > 20 µg/mL | > 20 µg/mL | > 20 |  | 
5 |  |  |  | C=C(C)C(O)CC/C(C)=C/COc1ccc2ccc(=O)oc2c1 (configuration not stated) | > 20 µg/mL | > 20 µg/mL | > 20 |  | 
6 |  |  |  | CO/N=C/C(=O)c1ccc(O/C=C/[C@H](C)C(=O)OC)cc1 | > 20 µg/mL | > 20 µg/mL | > 20 |  | 
7 |  |  |  | CC(C)=CCc1c(O)c(CC=C(C)C)c2c(c1O)c(=O)c1cccc(O)c1n2C | > 20 µg/mL | > 20 µg/mL | > 20 |  | 
8 |  |  |  | C/C(=C\COc1ccc2ccc(=O)oc2c1)C/C=C/C(C)(C)O | > 20 µg/mL | > 20 µg/mL | > 20 |  | 
9 |  |  |  | CC1(C)CC[C@]2(C)CC[C@H]3[C@]4(C)CC[C@H]5C(C)(C)C(=O)CC[C@]5(C)[C@H]4CC[C@@]3(C)[C@@H]2C1 | > 20 µg/mL | > 20 µg/mL | > 20 |  | 
10 |  |  |  | COC(=O)/C(C)=C/COc1ccc(C(=O)OC)cc1 | > 20 µg/mL | > 20 µg/mL | > 20 |  | 
11 |  |  |  | COC1=CC(=O)c2cc(C)ccc2C1=O | > 20 µg/mL | > 20 µg/mL | > 20 |  | 
12 |  |  |  | C=C(C)C(CC/C(C)=C/COc1ccc2ccc(=O)oc2c1)OO (configuration not stated) | > 20 µg/mL | > 20 µg/mL | > 20 |  | 
13 |  |  |  | CO/N=C/C(=O)c1ccc(OC/C=C(\C)C(=O)OC)cc1 | > 20 µg/mL | > 20 µg/mL | > 20 |  | 
14 |  |  |  | CC(C)=CCOc1ccc(C(=O)/C=N/O)cc1 | > 20 µg/mL | > 20 µg/mL | > 20 |  | 
15 |  |  |  | CC(C)=CCc1c2c(c3c(c1O)c(=O)c1ccccc1n3C)C=CC(C)(C)O2 | > 20 µg/mL | > 20 µg/mL | > 20 |  | 
16 | 3.7 | > 10 | 5.3 | CC(C)=CCc1c2c(c3c(c1O)c(=O)c1cccc(O)c1n3C)C=CC(C)(C)O2 | > 20 µg/mL | > 20 µg/mL | > 20 | 6.3 | 
17 |  |  |  | COc1cc2c(c3[nH]c4ccccc4c(=O)c13)C=CC(C)(C)O2 | > 20 µg/mL | > 20 µg/mL | > 20 |  | 
18 |  |  |  | C=CC(C)(C)c1cc2ccc(O)cc2oc1=O | > 20 µg/mL | > 20 µg/mL | > 20 |  | 
19 |  |  |  | CC1(C)C=Cc2c(cc(O)c3c(=O)cc(-c4ccc(O)cc4)oc23)O1 [ATALANTOFLAVONE] | > 20 µg/mL | > 20 µg/mL | > 20 |  | 
20 |  |  |  | CC(C)=CCc1c2c(c3[nH]c4c(O)cccc4c(=O)c3c1O)C=CC(C)(C)O2 [ATALAPHYLLININE] | 6.5 µM | 7.8 µM |  |  | Not Active
21 |  |  |  | CC1(C)C=Cc2c(cc(O)c3c(=O)c4cccc(O)c4[nH]c23)O1 [ATOLAPHYLLIDINE] | 7.3 µM | 7.8 µM |  |  | Not Active
22 |  |  |  | COc1c2ccoc2cc2oc(=O)ccc12 [BERGAPTEN] | > 20 µg/mL | > 20 µg/mL | > 20 |  | 
23 |  |  |  | COc1cccc2c1C(=O)c1c(O)c3c(c(O)c1C2=O)C[C@@](O)(C(=O)CO)C[C@@H]3O[C@H]1C[C@H](N)[C@H](O)[C@H](C)O1 [DOXORUBICIN] |  | 0.6 µM |  |  | 
24 |  |  |  | COc1cc(O)c2c(=O)c3cccc(O)c3n(C)c2c1CC=C(C)C [GLYCOCITRINE I] | > 20 µg/mL | > 20 µg/mL | > 20 |  | 
25 | > 10 | 2.6 |  | CC(C)=CCOc1c2ccoc2cc2oc(=O)ccc12 [ISOIMPERATORIN] | > 20 µg/mL | > 20 µg/mL | > 20 |  | 
26 | 5.1 | 2.1 |  | O=c1cc(N2CCOCC2)oc2c(-c3ccccc3)cccc12 [LY-294002] |  |  |  |  | 
27 |  |  |  | COC(=O)c1cccc(O)c1OC [METHYL 3-HYDROXY-2-METHOXYBENZOATE] | > 20 µg/mL | > 20 µg/mL | > 20 |  | 
28 |  |  |  | COC(=O)c1ccc(O)cc1 [METHYLPARABEN] | > 20 µg/mL | > 20 µg/mL | > 20 |  | 
29 | > 10 | 4.7 |  | CC1(C)C=Cc2c(ccc3ccc(=O)oc23)O1 [SESALIN] | > 20 µg/mL | > 20 µg/mL | > 20 |  | 
30 |  |  |  | CC(C)=CCc1c2c(c3[nH]c4ccccc4c(=O)c3c1O)C=CC(C)(C)O2 [SEVERIFOLINE] | > 20 µg/mL | > 20 µg/mL | > 20 |  | 

Row | SMILES | IC50 (Neutrophil [1]) [µM] | IC50 (Neutrophil [2]) [µM] | EC50 (dengue virus type 2) [µM] | IC50 (HepG2) | IC50 (A549) | IC50 (MDA-MB-231; [4]) [µg/mL] | selectivity ratio [3] | IC50 (MDA-MB-231; mda-mb-231)
31 | CC(C)=CCOc1c2occc2cc2ccc(=O)oc12 [PENTOSALEN] | > 10 | 0.2 |  | > 20 µg/mL | > 20 µg/mL | > 20 |  | 
